In ChEMBL document CHEMBL4266027, “Cyanobufalins: Cardioactive Toxins from Cyanobacterial Blooms” (J Nat Prod, 2018):

How the values were obtained:
MCF7 = assay: Cytotoxicity against human MCF7 cells assessed as decrease in cell viability after 72 hrs by MTS assay; assay type: functional, cell-based; settings: MCF7, 72 h
Outline: (§1)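 Cell proliferation assay using the MTS reagent. Compounds were tested as a dilution series, and EC50 values were derived from the concentration–response data.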

MES-SA/Dx5 = assay: Cytotoxicity against human MES-SA/Dx5 cells assessed as decrease in cell viability after 72 hrs by MTS assay; assay type: functional, cell-based; settings: MES-SA/Dx5, 72 h; outline: as §1
MES-SA = assay: Cytotoxicity against human MESSA cells assessed as decrease in cell viability after 72 hrs by MTS assay; assay type: functional, cell-based; outline: as §1
HUVEC = assay: Cytotoxicity against human HUVEC cells assessed as decrease in cell viability after 72 hrs by MTS assay; assay type: cell-based; outline: as §1
THP-1 = assay: Cytotoxicity against human THP1 cells assessed as decrease in cell viability after 72 hrs by MTS assay; assay type: functional, cell-based; settings: THP-1, 72 h; outline: as §1
MRC5 = assay: Cytotoxicity against human MRC5 cells assessed as decrease in cell viability after 72 hrs by MTS assay; assay type: cell-based; settings: MRC5, 72 h; outline: as §1
A549 = assay: Cytotoxicity against human A549 cells assessed as decrease in cell viability after 72 hrs by MTS assay; assay type: functional, cell-based; settings: A549, 72 h; outline: as §1
HeLa = assay: Cytotoxicity against human HeLa cells assessed as decrease in cell viability after 72 hrs by MTS assay; assay type: functional, cell-based; outline: as §1
MV4-11 = assay: Cytotoxicity against human MV411 cells assessed as decrease in cell viability after 72 hrs by MTS assay; assay type: functional, cell-based; settings: MV4-11, 72 h; outline: as §1
CCRF S-180 = assay: Cytotoxicity against mouse S180 cells assessed as decrease in cell viability after 72 hrs by MTS assay; assay type: functional, cell-based; settings: CCRF S-180, 72 h; outline: as §1
HepG2 = assay: Cytotoxicity against human HepG2 cells assessed as decrease in cell viability after 72 hrs by MTS assay; assay type: functional, cell-based; settings: HepG2, 72 h; outline: as §1
786-0 = assay: Cytotoxicity against human 786-O cells assessed as decrease in cell viability after 72 hrs by MTS assay; assay type: functional, cell-based; settings: 786-0, 72 h; outline: as §1
PANC-1 = assay: Cytotoxicity against human PANC1 cells assessed as decrease in cell viability after 72 hrs by MTS assay; assay type: functional, cell-based; settings: PANC-1, 72 h; outline: as §1
BT-474 = assay: Cytotoxicity against human BT474 cells assessed as decrease in cell viability after 72 hrs by MTS assay; assay type: functional, cell-based; settings: BT-474, 72 h; outline: as §1
HCT-116 = assay: Cytotoxicity against human HCT116 cells assessed as decrease in cell viability after 72 hrs by MTS assay; assay type: functional, cell-based; settings: HCT-116, 72 h; outline: as §1
DU-145 = assay: Cytotoxicity against human DU145 cells assessed as decrease in cell viability after 72 hrs by MTS assay; assay type: functional, cell-based; settings: DU-145, 72 h; outline: as §1
NCI-H1975 = assay: Cytotoxicity against human NCI-H1975 cells assessed as decrease in cell viability after 72 hrs by MTS assay; assay type: functional, cell-based; settings: NCI-H1975, 72 h; outline: as §1
HT-1080 = assay: Cytotoxicity against human HT1080 cells assessed as decrease in cell viability after 72 hrs by MTS assay; assay type: functional, cell-based; settings: HT-1080, 72 h; outline: as §1
U-87 MG = assay: Cytotoxicity against human U87MG cells assessed as decrease in cell viability after 72 hrs by MTS assay; assay type: functional, cell-based, U-87MG ATCC; outline: as §1
SK-OV-3 = assay: Cytotoxicity against human SKOV3 cells assessed as decrease in cell viability after 72 hrs by MTS assay; assay type: functional, cell-based; settings: SK-OV-3, 72 h; outline: as §1
NCI-N87 = assay: Cytotoxicity against human NCI-N87 cells assessed as decrease in cell viability after 72 hrs by MTS assay; assay type: functional, cell-based; settings: NCI-N87, 72 h; outline: as §1
Daudi = assay: Cytotoxicity against human Daudi cells assessed as decrease in cell viability after 72 hrs by MTS assay; assay type: functional, cell-based; outline: as §1
MDA-MB-468 = assay: Cytotoxicity against human MDA-MB-468 cells assessed as decrease in cell viability after 72 hrs by MTS assay; assay type: functional, cell-based; settings: MDA-MB-468, 72 h; outline: as §1
BXPC-3 = assay: Cytotoxicity against human BxPC3 cells assessed as decrease in cell viability after 72 hrs by MTS assay; assay type: functional, cell-based; settings: BXPC-3, 72 h; outline: as §1
H22 = assay: Cytotoxicity against mouse H22 cells assessed as decrease in cell viability after 72 hrs by MTS assay; assay type: functional, cell-based; settings: H22, 72 h; outline: as §1
LoVo = assay: Cytotoxicity against human LoVo cells assessed as decrease in cell viability after 72 hrs by MTS assay; assay type: functional, cell-based; outline: as §1
[1] = Cytotoxicity against human LOX cells assessed as decrease in cell viability after 72 hrs by MTS assay; assay type: functional, cell-based; outline: as §1

CC1(C)[C@@H](OC(N)=O)[C@H]2O[C@H]2[C@]2(C=O)[C@H]3CC[C@]4(C)[C@@H](c5ccc(=O)oc5)[C@@H](Cl)C[C@]4(O)C3=CC[C@@H]12
EC50 (MCF7): 15 nM
EC50 (MES-SA/Dx5): 5.7 nM
EC50 (MES-SA): 7.4 nM
EC50 (HUVEC): 7.7 nM
EC50 (THP-1): 4.1 nM
EC50 (MRC5): 2.7 nM
EC50 (A549): 3.8 nM
EC50 (HeLa): 5.1 nM
EC50 (MV4-11): 6.4 nM
EC50 (CCRF S-180): > 20000 nM
EC50 (HepG2): 3.2 nM
EC50 (786-0): 2.6 nM
EC50 (PANC-1): 2.4 nM
EC50 (BT-474): 3.9 nM
EC50 (HCT-116): 5.9 nM
EC50 (DU-145): 7.2 nM
EC50 (NCI-H1975): 4.9 nM
EC50 (HT-1080): 5.4 nM
EC50 (U-87 MG): 6.4 nM
EC50 (SK-OV-3): 6.1 nM
EC50 (NCI-N87): 6.3 nM
EC50 (Daudi): 2.8 nM
EC50 (MDA-MB-468): 8.4 nM
EC50 (BXPC-3): 5.5 nM
EC50 (H22): 2400 nM
EC50 (LoVo): 6 nM
EC50 [1]: 3.2 nM
